KCC2 mod: modulators of human KCC2 chloride dependent transport. KCC2 cells, thallium flux FluoZin-2 fluorescence. Q9H2X9. actives 2.2% (n = 190,000). B-score of Tl+ flux slope (higher = more flux/activation; lower = inhibition) at 10 µM;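 active means thallium flux slope and its plate-corrected score both differing from the plate sample mean at a set confidence after two filtering rounds, in either direction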;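 further: slope of fluorescence scaled to starting intensity during 10 to 20 s after thallium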
CHT allo act: human CHT allosteric activation; CHT-expressing cells, membrane potential dye, choline EC20; active compounds read high; LV-AA mutant CHT in HEK293 cells; B-score at 10 µM; actives 0.49% (n = 310,000);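 active means initial fluorescence not abnormally high and integrated response B-score, plate-corrected, over 3 SD above library mean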
Rad51 HR inh: blocks human Rad51 in homologous recombination; Q06609; actives 0.085% (n = 200,000); inhibition, % at 10 µM; AID 1385; hRad51 DNA strand exchange, fluorescence dequenching;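 active means inhibition above 40% at the single screening dose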;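 further: 0% = DMSO control wells and 100% = blanks with heterologous ssDNA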
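Material: human Rad51–ssDNA filaments; Probe or stimulus: labelled 47-mer dsDNA for strand exchange; Doses: single 10 µM dose; Incubation: 37 °C 15-min filament assembly, 30-min compound preincubation, 15-min exchange; Technique: FRET fluorescence dequenching, excitation 485 nm, emission 520 nm; Measure: Fluorescence-based percent inhibition, control- and blank-normalised; Benchmarks: plate control and blank wells.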
CHT inh: inhibitors of human choline transporter CHT; Q9GZV3; CHT-expressing cells, membrane potential dye, choline response; active compounds read low; B-score at 10 µM; actives 0.86% (n = 310,000); AID 488975;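 active means B-score over 3 SD under the library average, and starting fluorescence ratio not unusually high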;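 further: choline stimulus applied at its EC90 after an EC20 pre-addition; B-score computed on integrated fluorescence ratio after choline addition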
KCC2 sec1: KCC2 (human) modulation, secondary assay; AID 1713; shares compounds with KCC2 mod; normalised thallium flux (F/F0 slope) at 10 µM; actives 15% (n = 3,700); HEK293-KCC2, thallium flux, FluoZin2 fluorescence; active compounds read high;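 active means thallium flux slope above the same plate's solvent-only control mean plus 3 SD; inconclusive means the two replicate wells disagree; inactive means no significant difference from solvent-only control wells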
KCC2 bumet counter: thallium flux despite bumetanide block in KCC2 cells, secondary assay 3. shares compounds with KCC2 mod. normalized thallium flux at 10 µM. actives 49% (n = 3,700). HEK293-KCC2 + bumetanide/ouabain, thallium flux FluoZin2; active compounds read high;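 active means thallium entry rate above the same plate's blocked-transporter control wells by more than 3 SD; inconclusive means the two repeat wells disagree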;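 further: raw slope of fluorescence over initial fluorescence between 10 and 20 s after thallium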
KCC2 sec2: confirmation of human KCC2 transport modulators | shares compounds with KCC2 mod | HEK293-KCC2, thallium flux FluoZin2 fluorescence; actives lie on both sides; F/F0 rise rate, 10–20 s post-thallium | normalized thallium flux at 10 µM | actives 23% (n = 3,700) | AID 1715;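 active means thallium flux slope more than 3 SD above or below the plate's solvent-only control mean, mostly below; inconclusive means the two repeat wells disagreed; inactive means no significant shift from solvent-only controls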;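 further: raw slope with 0.1% DMSO as baseline and bumetanide as block control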
HEK293 Tl flux: acts in parental HEK cells, KCC2 counter-screen | actives 46% (n = 3,700) | shares compounds with KCC2 mod | HEK293 parental cells, thallium flux FluoZin2, ouabain; baseline-ratio fluorescence slope, 10–20 s after thallium | thallium flux rate (normalised fluorescence) at 10 µM | AID 1716;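 active means thallium flux rate significantly above the same plate's solvent-only control wells, beyond their mean plus 3 SD; inconclusive means the two replicate wells gave conflicting results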
KCC2 ouabain: KCC2 (human) modulation, ouabain retest; shares compounds with KCC2 mod; HEK293-KCC2, thallium flux FluoZin2 fluorescence; bidirectional: low = inhibitor, high = activator; raw Tl+ flux slope (below DMSO = inhibition, above = activation) at 10 µM; actives 48% (n = 3,700);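 active means thallium flux slope beyond 3 SD from same-plate DMSO control mean in most replicates, usually higher, sometimes lower; inconclusive means repeat tests gave conflicting results; inactive means no significant difference from controls in most replicates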;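 further: slope of initial-normalized fluorescence between seconds 10 and 20 after thallium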
HEK counter2: acts in parental HEK cells, second KCC2 counter-screen. shares compounds with KCC2 mod. HEK293 parental, thallium flux FluoZin-2 fluorescence slope. thallium flux slope at 10 µM. actives 33% (n = 3,700);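 active means thallium flux slope above the same plate's solvent-control mean plus 3 SD in both duplicate wells; inconclusive means duplicate wells that disagreed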;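 further: run without ouabain in cells lacking the KCC2 cotransporter; slope of fluorescence scaled to its starting value between 10 and 20 s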
Numbers without * were called inactive; i = inactive; ? = inconclusive; nt = no result shown. Sampled rows, rich in hits. Any-hit rate of the full collection: about 2.6%.

SMILES	KCC2 mod	CHT allo act	Rad51 HR inh	CHT inh	KCC2 sec1	KCC2 bumet counter	KCC2 sec2	HEK293 Tl flux	KCC2 ouabain	HEK counter2
Cc1cc(C)c2cc(C#N)c(N3CCCC3)nc2c1	8.7*	i	-7	i	0.011	0.0059	0.036	0.007	0.026	0.01
O=C(c1ccc(NS(=O)(=O)c2ccc3[nH]c(=O)[nH]c3c2)cc1)N1CCCC(C(F)(F)F)C1 (stereo not drawn)	nt	i	nt	i	nt	nt	nt	nt	nt	nt
COc1ccccc1NS(=O)(=O)c1cccc(C(=O)NCc2ccncc2)c1	nt	i	nt	i	nt	nt	nt	nt	nt	nt
FC(F)(F)c1ccc(/C=N/NC(=S)NC2CCCCC2)cc1	0.2	i	-2	i	nt	nt	nt	nt	nt	nt
CC(C)(C)c1ccc(COc2ccsc2C(=O)O)cc1	-2.8*	i	-5	i	0.01	0.0072	0.029	0.0075	0.019	?
Cc1cc(-c2cccs2)c(C#N)c(=S)[nH]1	33*	i	nt	i	0.024*	0.034*	?	?	0.038*	?
COc1ccc(-c2cc(CNC(=O)CCl)on2)cc1	nt	i	-6	i	nt	nt	nt	nt	nt	nt
CCOC(=O)C(CC)(CCC(=O)O)c1csc(Nc2ccc(C)cc2)n1 (stereo not drawn)	-2.9*	i	4	i	0.017	0.0045	0.029	0.006*	0.014	0.0096
CCOC(=O)c1sc2nc(C)nc(SCC(=O)N(C)C3CCS(=O)(=O)C3)c2c1C (stereo not drawn)	24*	i	-9	i	0.0075	0.06*	0.052*	0.049*	0.048*	0.046*
Cc1cc(=O)n2nc(N3CCC(C(=O)NCc4ccccc4F)CC3)sc2n1	nt	i	nt	i	nt	nt	nt	nt	nt	nt
C/C(=N\NC(=O)CNC(=O)c1ccc(F)cc1)c1ccco1	nt	i	nt	i	nt	nt	nt	nt	nt	nt
CCOCCCn1c(=S)[nH]c2ncccc2c1=O	5.3*	i	nt	i	0.0064	0.017*	0.037	0.018*	?	0.021*
Cc1ccc(S(=O)(=O)N(C)CC(=O)N2CCN(Cc3ccccc3)CC2)cc1	nt	i	nt	i	nt	nt	nt	nt	nt	nt
Cc1cc(NC(=O)CSc2nc3ccccc3c(=O)n2Cc2ccc(F)cc2)no1	3.5*	i	1	i	0.011	0.019*	0.035	?	?	?
O=C(CCc1ccccc1)NCCc1ccc(F)cc1	nt	i	nt	i	nt	nt	nt	nt	nt	nt
Cc1ccc(NC(=O)c2cccs2)cc1	-0.034	i	nt	i	nt	nt	nt	nt	nt	nt
COc1ccc(/C=C(/NC(=O)c2cccc([N+](=O)[O-])c2)C(=O)O)cc1OC	0.25	i	24	i	nt	nt	nt	nt	nt	nt
O=C(NC(=S)Nc1ccccc1N1CCCC1)c1ccco1	134*	i	-44	i	0.042*	0.11*	0.056*	0.072*	0.068*	0.062*
COc1ccc(Cl)cc1C(=O)CSc1nc(N)cc(N)n1	-8.7*	i	-3	i	0.0075	0.0057	0.029	0.0064	0.027	0.01
O=C1N(Cc2ccc(F)cc2)CCN1c1ccc(F)cc1	-3.3*	i	nt	i	0.0067	?	0.03	0.011*	?	0.012
